This is an account of results in ChEMBL document CHEMBL5331127, “Discovery of ARD-2051 as a Potent and Orally Efficacious Proteolysis Targeting Chimera (PROTAC) Degrader of Androgen Receptor for the Treatment of Advanced Prostate Cancer” (J Med Chem, 2023).

Structures are written as SMILES. The source made the active and inactive calls.

The Vdss is a proportionality between amount in the body and measured concentration, not a real space.

Data set [1] in a line: Downregulation of KLK3 gene expression in human LNCaP cells at 10 nM incubated for 24 hrs by qRT-PCR analysis. It counts as functional. An outline of the steps: (§1)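 LNCaP cells (RPMI 1640) or VCaP cells (DMEM Glutamax), both with 10% FBS, treated for 24 h. KLK3 mRNA measured by qRT-PCR and calculated by the comparative CT method against GAPDH and vehicle.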
(In general: In qPCR the cycle at which signal appears reflects the starting amount.)

Data set [2] is described as follows: Downregulation of KLK3 gene expression in human VCaP cells at 30 nM incubated for 24 hrs by qRT-PCR analysis. It is filed as functional. An outline of the steps: as §1
The target of data set [3] is T1, Androgen receptor (Homo sapiens) (UniProt P10275).
T1 sequence (whole entry): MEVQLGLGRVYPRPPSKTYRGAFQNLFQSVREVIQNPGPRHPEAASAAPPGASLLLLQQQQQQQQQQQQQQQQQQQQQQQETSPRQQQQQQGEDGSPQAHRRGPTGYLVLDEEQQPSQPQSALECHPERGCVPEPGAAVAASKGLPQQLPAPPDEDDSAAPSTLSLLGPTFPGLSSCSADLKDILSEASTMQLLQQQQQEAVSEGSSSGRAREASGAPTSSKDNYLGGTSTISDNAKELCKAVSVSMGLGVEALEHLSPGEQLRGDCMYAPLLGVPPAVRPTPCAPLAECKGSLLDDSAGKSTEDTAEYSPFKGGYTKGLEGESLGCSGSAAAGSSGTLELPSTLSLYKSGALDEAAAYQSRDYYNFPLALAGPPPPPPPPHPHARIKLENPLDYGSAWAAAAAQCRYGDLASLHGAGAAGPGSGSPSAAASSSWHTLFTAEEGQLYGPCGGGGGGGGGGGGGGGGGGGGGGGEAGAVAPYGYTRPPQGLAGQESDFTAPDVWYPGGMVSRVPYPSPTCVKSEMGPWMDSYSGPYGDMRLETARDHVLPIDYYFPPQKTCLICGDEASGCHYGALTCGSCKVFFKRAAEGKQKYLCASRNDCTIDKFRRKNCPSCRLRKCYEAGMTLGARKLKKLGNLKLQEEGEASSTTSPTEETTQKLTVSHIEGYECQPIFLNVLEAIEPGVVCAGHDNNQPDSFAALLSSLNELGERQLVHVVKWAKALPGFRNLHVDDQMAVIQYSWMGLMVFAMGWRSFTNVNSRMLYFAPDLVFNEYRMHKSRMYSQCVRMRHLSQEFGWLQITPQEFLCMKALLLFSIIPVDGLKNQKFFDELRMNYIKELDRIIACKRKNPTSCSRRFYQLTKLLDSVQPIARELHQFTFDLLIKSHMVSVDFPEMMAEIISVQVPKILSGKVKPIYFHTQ
Put plainly: Induction of androgen receptor degradation in human VCaP cells at 100 to 1000 nM incubated for 24 hrs by proteomic analysis. It counts as cell-based. The following applies: dose 100-1000 nM. An outline of the steps:
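VCaP cells treated for 24 h with degrader at 100 nM or 1 μM, or with ARi-12 at 10 μM. Multiplexed quantitative proteomics, normalised to DMSO, three independent replicates. Cut-off p ≤0.05 and fold change >2.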

Data set [4] is described as follows: Metabolic stability in dog liver microsomes assessed as half life at 1 uM measured upto 45 mins in presence of NADPH by LC-MS/MS analysis. It is filed as ADME, Canis lupus familiaris, Microsome. The following applies: 0.75 h. In outline: (§2)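 Pooled liver microsomes from each species: 1 μM compound with 0.5 mg/mL microsomes and 1.7 mM NADPH in 0.1 M K-phosphate, pH 7.4, 5 mM MgCl2, 37 °C. Sampled at 0, 5, 10, 15, 30 and 45 min with cold ACN quench. No-NADPH incubation as negative control; ketanserin as positive control. LC-MS/MS; half-life from ln(remaining) versus time.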
For orientation: Liver microsomes are vesicles of endoplasmic reticulum, rich in cytochrome P450 enzymes.

A short description of data set [5]: Metabolic stability in monkey liver microsomes assessed as half life at 1 uM measured upto 45 mins in presence of NADPH by LC-MS/MS analysis. The following applies: rhesus monkey, 0.75 h. It is filed as ADME, Macaca mulatta, Microsome. An outline of the steps:
as §2

Data set [6] can be described thus: Metabolic stability in dog hepatocytes assessed as half life at 1 uM measured upto 120 mins in presence of NADPH by LC-MS/MS analysis. It is filed as ADME, cell-based, Canis lupus familiaris, Hepatocyte. The following applies: 2 h.
Data set [7] is described as follows: Metabolic stability in human plasma assessed as half life at 1 uM measured upto 120 mins by LC-MS/MS analysis. It counts as ADME, cell-free. Particulars: 2 h. An outline of the steps:
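Compound at 1 μM final in pre-warmed plasma of each species, 37 °C for up to 2 h. ACN/IS quench at 0, 5, 15, 30, 60 and 120 min; LC/MS. Procaine as reference (benfluorex for rat). t1/2 = 0.693/slope of ln(fraction remaining) versus time.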

Data set [8] in a line: Plasma protein binding in mouse at 1 uM after 5 hrs by equilibrium dialysis based LC-MS/MS analysis. It counts as ADME, cell-free. In outline:
(§3)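 Equilibrium dialysis of pooled plasma of each species spiked at 1 μM against 0.1 M sodium phosphate, pH 7.4. 5 h at 37 °C with shaking at 60 rpm. Both sides matrix-matched, ACN/IS quench, LC/MS. % bound = 100 − (buffer/plasma peak-area ratio × 100); recovery also calculated. Warfarin as reference.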
In general terms: In equilibrium dialysis only unbound substance equilibrates across the membrane.

A short description of data set [9]: Plasma protein binding in dog at 1 uM after 5 hrs by equilibrium dialysis based LC-MS/MS analysis. It counts as ADME, cell-free, Canis lupus familiaris. In outline:
as §3

Data set [10] is described as follows: AUC(0 to t) in ICR mouse at 2 mg/kg, iv measured upto 24 hrs by LC-MS/MS analysis. It is filed as ADME, organism-based. More on the design: time < 24 hrs, dose 2 mg/kg, route iv. Particulars: in vivo. In outline: (§4)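 Male ICR mice (2 mg/kg), male SD rats (1 mg/kg) or male Beagle dogs (1 mg/kg) given a single intravenous dose in 10% PEG400 + 90% PBS adjusted to pH 8.0 with NaOH.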

The nature of data set [11]: AUC(0 to t) in Sprague-Dawley rat at 1 mg/kg, iv measured upto 24 hrs by LC-MS/MS analysis. It counts as ADME, organism-based. Also noted: time < 24 hrs, dose 1 mg/kg, route iv. The following applies: in vivo. An outline of the steps:
as §4

Data set [12] is described as follows: Volume of distribution at steady state in ICR mouse at 2 mg/kg, iv measured upto 24 hrs by LC-MS/MS analysis. It counts as ADME, organism-based. Particulars: in vivo. In outline: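 Male ICR mice. IV 2 mg/kg and PO 5 mg/kg, both in 10% PEG400 + 90% PBS adjusted to pH 8.0. Plasma sampled to 24 h; F from IV and PO exposure.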
Data set [13] deals with Mus musculus. Put plainly: In vivo induction of androgen receptor degradation in human VCaP cells xenografted in CB17 SCID mouse assessed as reduction in TMPRSS2 mRNA level at 12.5 mg/kg, po measured after 6 to 24 hrs by qRT-PCR analysis. It is filed as functional, organism-based. The following applies: time 6-24 hrs.
The nature of data set [14]: Drug concentration in CB17 SCID mouse tumor xenografted with human VCaP cells at 12.5 mg/kg, po measured after 6 hrs by LC-MS/MS analysis. It counts as ADME, organism-based, Neoplasm. Particulars: read-out: Ct. In outline:
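SCID mice bearing one VCaP tumour each given a single oral 12.5 mg/kg dose in 100% PEG200. Plasma and tumour tissue collected at 6 and 24 h, 3 mice per time point. Values are mean ± SD.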

Data set [15] concerns VCaP. Put plainly: Antitumor activity against human VCaP cells xenografted in CB17 SCID mouse assessed as tumor growth inhibition at 30 mg/kg, po administered for 21 days. It is filed as functional. Particulars: 504 h, time 21 day, read-out: TGI.
Data set [16] can be described thus: Toxicity in CB17 SCID mouse assessed as weight loss at 3.75 to 30 mg/kg, po. It is filed as organism-based. The following applies: in vivo, dose 3.75-30 mg/kg. An outline of the steps: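 SCID mice bearing VCaP xenografts dosed by oral gavage once daily for 21 days. Body weight and signs of toxicity monitored throughout.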

Take `C[C@H]1CC2(CCN(c3ccc(C(=O)N4CCN(C5CN(c6ccc7c(c6)C(=O)N(C6CCC(=O)NC6=O)C7=O)C5)CC4)cc3)CC2)CN1c1ccc(C#N)c(Cl)c1` (stereo partly specified): the Activity in data set [1] is 79%; in [2], 87%; in data set [3] it was 82%; in data set [16], below 5%. Moreover, the t1/2 in data set [4] was above 1 h; in data set [5], above 1 h; in data set [6], above 2 h; in [7] it was above 2 h. Further, the PPB in data set [8] was 99.2%; in [9], 99.3%. Further, the AUCt came to 8850 ng·h/mL in data set [10] and 1560 ng·h/mL in data set [11]. Besides, the Vdss in [12] turned out to be 1.3 L/kg. Moreover, in data set [13], the outcome was Active. Besides, the concentration at 6 h in [14] was 946 ng/mL. In addition, the inhibition in vivo at 30 mg/kg in data set [15] was 80%.
